From paper PMC5349769 (ACS chemical neuroscience, 2015)

Columns and labels:
DAT = DAT (Rattus norvegicus, UniProt P23977); test: Inhibition of [3H]dopamine reuptake at DAT in rat caudate synaptosomes; type: biochemical; details: for efficacy as inhibitor of reuptake at DAT: dose-response, Figure 1A; for EC50: read-out: EC50, DAT uptake inhibition
[1] = test system: intracranial self-stimulation (medial forebrain bundle); details: rats; racemate, earlier report ref 15; cited from earlier work
SERT = SERT (Rattus norvegicus, UniProt P31652); test: Inhibition of [3H]serotonin reuptake at SERT in rat brain synaptosomes; type: biochemical; details: 5 nM [3H]serotonin, data not shown
In short: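 Synaptosomes prepared from rat whole brain minus caudate and cerebellum after CO2 euthanasia. Uptake began by adding tissue suspension to Krebs-phosphate buffer, pH 7.4, containing 0.05 mM pargyline, BSA, ascorbic acid, test compound and 5 nM [3H]serotonin. Unlabeled blockers of competing transporters were included. The assay ended by rapid vacuum filtration through GF/B filters, and retained radioactivity was measured by scintillation counting.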

NET = NET (Rattus norvegicus, UniProt Q63380); test: Inhibition of [3H]norepinephrine reuptake at NET in rat brain synaptosomes; type: biochemical; details: for efficacy as inhibitor of reuptake at NET: dose-response, Figure 1B
[2] = test system: intracranial self-stimulation (medial forebrain bundle); test: Intracranial self-stimulation; type: in vivo, rat; details: rats, i.p.
[3] = ratio of reuptake inhibition potencies

Chain of DAT (P23977 whole entry): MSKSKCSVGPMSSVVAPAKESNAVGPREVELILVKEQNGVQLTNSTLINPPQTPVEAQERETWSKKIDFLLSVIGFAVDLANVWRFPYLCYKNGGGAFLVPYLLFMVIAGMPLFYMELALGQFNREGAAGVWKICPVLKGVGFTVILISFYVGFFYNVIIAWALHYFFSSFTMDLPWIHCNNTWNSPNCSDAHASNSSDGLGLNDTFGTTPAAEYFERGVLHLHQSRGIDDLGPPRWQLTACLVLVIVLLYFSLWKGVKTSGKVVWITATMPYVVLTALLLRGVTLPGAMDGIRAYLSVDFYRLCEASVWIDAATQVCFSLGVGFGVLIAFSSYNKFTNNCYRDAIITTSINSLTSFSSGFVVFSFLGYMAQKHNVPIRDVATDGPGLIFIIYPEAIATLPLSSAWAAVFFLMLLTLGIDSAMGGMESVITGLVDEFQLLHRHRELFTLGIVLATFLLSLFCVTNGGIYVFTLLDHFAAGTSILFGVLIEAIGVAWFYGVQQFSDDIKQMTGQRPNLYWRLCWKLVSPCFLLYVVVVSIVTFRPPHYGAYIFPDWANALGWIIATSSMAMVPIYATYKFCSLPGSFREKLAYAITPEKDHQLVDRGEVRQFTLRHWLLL
Chain of NET (Q63380 1-617): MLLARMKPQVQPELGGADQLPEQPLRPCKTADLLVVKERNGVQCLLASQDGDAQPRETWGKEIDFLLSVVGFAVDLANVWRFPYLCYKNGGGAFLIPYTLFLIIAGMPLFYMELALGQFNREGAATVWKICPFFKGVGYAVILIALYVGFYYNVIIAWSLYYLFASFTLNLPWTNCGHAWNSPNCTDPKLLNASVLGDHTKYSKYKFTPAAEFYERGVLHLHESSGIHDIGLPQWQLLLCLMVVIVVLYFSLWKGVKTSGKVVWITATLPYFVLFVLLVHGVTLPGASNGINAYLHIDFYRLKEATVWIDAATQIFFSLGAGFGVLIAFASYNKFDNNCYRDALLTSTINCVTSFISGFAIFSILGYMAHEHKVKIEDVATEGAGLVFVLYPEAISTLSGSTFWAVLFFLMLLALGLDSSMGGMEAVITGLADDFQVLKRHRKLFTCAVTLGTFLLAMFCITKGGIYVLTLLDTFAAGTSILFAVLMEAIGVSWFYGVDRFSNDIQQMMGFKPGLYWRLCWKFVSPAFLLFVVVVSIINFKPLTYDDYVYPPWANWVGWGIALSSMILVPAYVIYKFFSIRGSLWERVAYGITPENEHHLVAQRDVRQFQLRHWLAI
Chain of SERT (P31652 whole entry): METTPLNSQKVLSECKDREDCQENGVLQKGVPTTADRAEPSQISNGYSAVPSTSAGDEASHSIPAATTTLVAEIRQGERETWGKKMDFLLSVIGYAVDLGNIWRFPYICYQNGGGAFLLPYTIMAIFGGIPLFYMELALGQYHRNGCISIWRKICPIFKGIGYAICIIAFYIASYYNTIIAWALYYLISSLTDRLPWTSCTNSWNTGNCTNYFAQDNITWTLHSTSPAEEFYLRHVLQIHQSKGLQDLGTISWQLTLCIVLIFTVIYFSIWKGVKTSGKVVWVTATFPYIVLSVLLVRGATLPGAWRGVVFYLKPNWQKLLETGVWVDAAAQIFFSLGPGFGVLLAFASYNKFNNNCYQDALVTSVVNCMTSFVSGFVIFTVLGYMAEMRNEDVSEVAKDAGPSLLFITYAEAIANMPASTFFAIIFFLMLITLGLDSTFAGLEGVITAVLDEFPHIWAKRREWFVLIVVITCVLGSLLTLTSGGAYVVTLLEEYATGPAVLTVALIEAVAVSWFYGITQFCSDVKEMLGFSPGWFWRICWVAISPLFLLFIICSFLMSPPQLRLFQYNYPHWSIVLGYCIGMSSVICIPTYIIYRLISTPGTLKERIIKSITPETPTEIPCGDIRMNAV

SMILES | efficacy as inhibitor of reuptake at DAT (DAT) | EC50 (DAT) [nM] | doses producing significant facilitation of ICSS [1] [mg/kg] | concentration up to which reuptake of [3H]serotonin at SERT was not inhibited (SERT) [µM] | efficacy as inhibitor of reuptake at NET (NET) | dose without effect on ICSS relative to the lowest effective dose of S(+)MDPV ([2]; up to 10 mg/kg) [fold] | fold more potent as reuptake inhibitor than R(−)MDPV at DAT (DAT; [3]) | fold more potent than cocaine at DAT (DAT; [3]) [fold] | potency relative to the racemate at DAT (DAT; reuptake inhibition) | effect on ICSS relative to vehicle, posthoc analysis ([2]; doses of 0.32 and 1.0 mg/kg, one-way ANOVA, Dunnett's posthoc) | effect on ICSS frequency–rate curve (%MCR) ([2]; S(+)MDPV 0.32 mg/kg, R(−)MDPV 3.2 mg/kg, Figure 2B,C) | fold more potent as reuptake inhibitor than R(−)MDPV at NET (NET; [3]) [fold] | fold more potent than cocaine at NET (NET; [3]) [fold] | potency relative to the racemate at NET (NET; reuptake inhibition)
CCCC(C(=O)c1ccc2c(c1)OCO2)N1CCCC1 (racemic) [(±)MDPV (3), methylenedioxypyrovalerone] | fully efficacious | 4.85 | ≥ 0.32 | > 10 | fully efficacious | – | – | – | – | – | – | – | – | –
CCC[C@H](C(=O)c1ccc2c(c1)OCO2)N1CCCC1.Cl [R(−)MDPV (3R), R(−)-Methylendioxypyrovalerone Hydrochloride] | – | 383 | – | – | – | > 100 | – | – | – | – | – | – | – | –
CCC[C@@H](C(=O)c1ccc2c(c1)OCO2)N1CCCC1.Cl [S(+)MDPV (3S), S(+)-Methylendioxypyrovalerone Hydrochloride] | fully efficacious | 2.13 | – | – | fully efficacious | – | approximately 200 fold | 100 | approximately twice as potent | significantly facilitated ICSS | leftward shift in the ICSS frequency–rate curve | ~80 | 40 | approximately twice as potent
